{"data": "Measured values gathered from unrelated publications", "SLC22A11": "Solute carrier family 22 member 11 (SLC22A11, Homo sapiens, UniProt Q9NSA0)", "CA1": "Carbonic anhydrase 1 (CA1, Homo sapiens, UniProt P00915)", "Protein phosphatase methylesterase 1": "Protein phosphatase methylesterase 1 (Homo sapiens, UniProt Q9Y570)", "ADRA2A": "Alpha-2A adrenergic receptor (ADRA2A, Homo sapiens, UniProt P08913)", "note": "Compare with care: the assays were run in different laboratories."}
{"Compound": "CC(=O)c1c(C)c2cnc(Nc3ccc(C4CCN(CCS(C)(=O)=O)CC4)cn3)nc2n(C2CCCC2)c1=O", "target": "Cytochrome P450 2C19 (CYP2C19, Homo sapiens, UniProt P33261)", "test": "enzyme activity, inhibitor", "system": "human, liver microsomes", "quantity": "IC50", "result": "> 10 µM"}
{"Compound": "CC[C@H](C)[C@H](NC(=O)[C@H](CCCCNC(=O)CN(CCNC(=O)CN(CCNC(=O)CN(CCNC(=O)CN(CCNC(=O)[C@H](CCCNC(=N)N)NC(C)=O)C(=O)Cn1ccc(N)nc1=O)C(=O)Cn1cnc2c(=O)[nH]c(N)nc21)C(=O)Cn1cnc2c(=O)[nH]c(N)nc21)C(=O)Cn1ccc(N)nc1=O)NC(=O)[C@H](C)NC(=O)[C@H](CCCNC(=N)N)NC(=O)[C@H](CCCCN)NC(=O)[C@H](CCC(N)=O)NC(=O)[C@H](CCC(N)=O)NC(=O)[C@H](CC(N)=O)NC(=O)[C@@H](NC(=O)[C@H](CC(C)C)NC(=O)[C@H](CC(N)=O)NC(=O)[C@@H]1CCCN1C(=O)[C@H](CC(=O)O)NC(=O)[C@H](CC(C)C)NC(=O)[C@H](C)NC(=O)[C@H](CS)NC(=O)[C@H](CCCC(=O)NCCN(CC(=O)NCCN(CC(=O)NCCN(CC(=O)NCCN(CC(N)=O)C(=O)Cn1cnc2c(=O)[nH]c(N)nc21)C(=O)Cn1ccc(N)nc1=O)C(=O)Cn1ccc(N)nc1=O)C(=O)Cn1cnc2c(=O)[nH]c(N)nc21)NC(=O)[C@H](Cc1c[nH]c2ccccc12)NC(=O)[C@H](Cc1ccc(O)cc1)NC(=O)[C@H](CCCNC(=N)N)NC(=O)[C@H](CC(N)=O)NC(=O)[C@H](CCCNC(=N)N)NC(=O)[C@H](CC1CCCCC1)NC(=O)[C@H](CCC(=O)O)NC(=O)[C@H](CCCCN)NC(=O)[C@H](CO)NC(=O)[C@H](Cc1ccccc1)NC(C)=O)[C@@H](C)O)C(=O)N[C@@H](CCCNC(=N)N)C(=O)N[C@@H](CO)C(=O)N[C@H](C(=O)N[C@@H](Cc1ccc(O)cc1)C(=O)N[C@@H](CCC(=O)O)C(=O)N[C@@H](CCC(=O)O)C(N)=O)[C@@H](C)CC", "target": "Receptor tyrosine-protein kinase erbB-2 (ERBB2, Homo sapiens, UniProt P04626)", "test": "binding, SPR", "quantity": "Kd", "result": "0.00058 µM"}
{"Compound": "N#Cc1c(Cl)c(Cl)c(Cl)c(C#N)c1Cl", "target": "SLC22A11", "test": "transporter uptake, inhibitor", "quantity": "IC50", "result": "7.3 µM"}
{"Compound": "O=C(Nc1cccc(F)c1)Nc1ccc2c(c1)C=CCP(=O)(O)O2", "target": "CA1", "test": "enzyme activity, inhibitor, stopped-flow", "quantity": "Ki", "result": "> 10 µM"}
{"Compound": "O=C(CP(=O)(Oc1ccccc1)Oc1ccccc1)N/N=C/c1ccncc1Br", "target": "Protein phosphatase methylesterase 1", "test": "enzyme activity, inhibitor", "conditions": "lysate", "quantity": "IC50", "result": "7 µM"}
{"Compound": "CC(C)C[C@H]1C(=O)N2CCC[C@H]2[C@]2(O)O[C@](NC(=O)[C@@H]3C=C4c5cccc6[nH]c(Br)c(c56)C[C@H]4N(C)C3)(C(C)C)C(=O)N12", "target": "Synaptic vesicular amine transporter (SLC18A2, Homo sapiens, UniProt Q05940)", "test": "transporter uptake, inhibitor", "quantity": "IC50", "result": "4.85 µM"}
{"Compound": "CCCCC1CNC2CCc3ccc(OC)cc3C12 (racemic)", "target": "ADRA2A", "test": "ligand displacement, radioligand", "quantity": "Ki", "result": "0.26 µM"}
{"Compound": "CCOC(=O)c1ccc(OC(=O)CCCCCN=C(N)N)cc1", "target": "Tryptase gamma (Homo sapiens, UniProt Q9NRR2)", "test": "enzyme activity, inhibitor", "quantity": "IC50", "result": "1.99 µM"}
{"Compound": "O=C(Nc1ccc(C(F)(F)F)cc1)Nc1ccc2c(c1)C=CCP(=O)(O)O2", "target": "CA1", "test": "enzyme activity, inhibitor, stopped-flow", "quantity": "Ki", "result": "> 10 µM"}
{"Compound": "C[CH2][Hg][S]c1ccccc1C(=O)[O-].[Na+]", "target": "SLC22A11", "test": "transporter uptake, inhibitor", "quantity": "IC50", "result": "5 µM"}
{"Compound": "O=C(Nc1ccc2c(c1)C=CCP(=O)(O)O2)Nc1ccccc1Br", "target": "CA1", "test": "enzyme activity, inhibitor, stopped-flow", "quantity": "Ki", "result": "> 10 µM"}
{"Compound": "O=P(Oc1ccccc1)(Oc1ccccc1)C(NCc1cncc2ccccc12)c1ccc(O)cc1 (stereo not drawn)", "target": "Protein phosphatase methylesterase 1", "test": "enzyme activity, inhibitor", "conditions": "lysate", "quantity": "IC50", "result": "15.5 µM"}
{"Compound": "COc1cc2c(cc1OC)CN(CCc1ccc(NC(=O)c3cccc4c(=O)c5cccc(OC)c5[nH]c34)cc1)CC2", "target": "ADRA2A", "test": "cell-free assay", "quantity": "Ki", "result": "1.37 µM"}
{"Compound": "NC(=S)N/N=C1/c2ccccc2[C@@H]2[C@H]1[C@@H](c1ccoc1)[C@H](C(=O)c1ccco1)[C@H]2c1ccoc1", "target": "Carbonic anhydrase 2 (CA2, Homo sapiens, UniProt P00918)", "test": "enzyme activity, inhibitor, absorbance", "quantity": "IC50", "result": "0.748 µM"}
{"Compound": "O=C(Nc1ccc2c(c1)C=CCP(=O)(O)O2)c1ccc2ccccc2c1", "target": "CA1", "test": "enzyme activity, inhibitor, stopped-flow", "quantity": "Ki", "result": "> 10 µM"}
